# In ChEMBL document CHEMBL4038305, “Benzoxaborole Antimalarial Agents. Part 5. Lead Optimization of Novel Amide Pyrazinyloxy Benzoxaboroles and Identification of a Preclinical Candidate” (J Med Chem, 2017):
# pIC50: −log10 of the molar value. Active and inactive are the calls of the source. The calls are words filed in the database; no cut-off is given here.
# Assays:
# Plasmodium berghei = test: Antimalarial activity against Plasmodium berghei infected in Swiss Webster mouse assessed as mouse survival rate at 30 mg/kg administered once daily via oral gavage for 4 consecutive days beginning 1 hr after infection measured from day 4 to day 20 post infection relative to control; format: functional
# How it was run: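 P. berghei-infected erythrocytes taken from a previously infected mouse were injected intraperitoneally. Oral dosing, once daily for 4 consecutive days, began 1 h after infection, in polyethylene glycol 300/propylene glycol/water (55/25/20 by weight). Chloroquine at 30 mg/kg was the positive control, with a vehicle-only group. Percent survival was recorded daily from day 4 to day 20.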
# Plasmodium falciparum [1] = test: Antimalarial activity against Plasmodium falciparum 3D7 0087/N9 infected in NOD/SCID IL2R gamma null mouse assessed as decrease in parasitemia at 2.5 to 50 mg/kg up to 7 days post infection; format: functional, organism-based
# How it was run: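 Human-erythrocyte-engrafted NODscidIL2Rγnull mice carrying P. falciparum Pf3D70087/N9 in peripheral blood; compound given orally once daily for four consecutive days.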
# Plasmodium falciparum [2] = test: Antimalarial activity against intraerythrocytic stage of Plasmodium falciparum assessed as time required for maximal killing effect at 10 times IC50 preincubated for 24 hrs followed by [3H]-hypoxanthine addition measured after 24 hrs by scintillation counting method; format: functional
# How it was run: (§1)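 In vitro P. falciparum parasite reduction ratio assay run at 10×, 30× and 100× IC50. Derived parameters: lag phase (time to maximal killing), PRR (parasites killed per life cycle) and PCT99.9% (time to clear 99.9% of the initial parasite population).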
# Plasmodium falciparum [3] = test: Antimalarial activity against intraerythrocytic stage of Plasmodium falciparum assessed as time required to clear 99.9% of initial parasite population at 10 times IC50 preincubated for 24 hrs followed by [3H]-hypoxanthine addition measured after 24 hrs by scintillation counting method; format: functional; how it was run: as §1
# Plasmodium falciparum [4] = test: Antimalarial activity against chloroquine-resistant Plasmodium falciparum W2 infected in human erythrocytes after 48 hrs by YOYO-1 dye based flow cytometric analysis; format: functional, cell-based; conditions: W2, 48 h
# How it was run: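 P. falciparum W2 cultures were exposed to the compound for 48 h, with artemisinin and chloroquine as reference controls. IC50 was taken from two independent replicates.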
# Plasmodium falciparum [5] = test: Antimalarial activity against Plasmodium falciparum 3D7 0087/N9 infected in NOD/SCID IL2R gamma null mouse assessed as decrease in parasitemia at 1 to 100 mg/kg up to 7 days post infection; format: functional, organism-based
# How it was run: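 The P. falciparum 3D70087/N9 strain grew in the peripheral blood of NODscidIL2Rγnull mice engrafted with human erythrocytes. Compounds were given orally once a day for four consecutive days.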
# Plasmodium falciparum [6] = test: Antimalarial activity against intraerythrocytic stage of Plasmodium falciparum assessed as parasite reduction ratio at 10 times IC50 preincubated for 24 hrs followed by [3H]-hypoxanthine addition measured after 24 hrs by scintillation counting method; format: functional; how it was run: as §1
# Salmonella typhimurium [7] = test: Genotoxicity in Salmonella typhimurium TA98 assessed as number of revertants per plate at 1 ug/plate in absence of rat liver S9 fraction by Ames test (reference value: 14 +/- 6); format: toxicity; conditions: salmonella enterica subsp. enterica serovar typhimurium
# Plasmodium falciparum [8] = test: Antimalarial activity against Plasmodium falciparum NF54 infected in human erythrocytes assessed as reduction in [3H]-hypoxanthine incorporation preincubated for 24 hrs followed by [3H]-hypoxanthine addition measured after 24 hrs by scintillation counting method; format: functional, cell-based
# Plasmodium falciparum [9] = test: Antimalarial activity against Plasmodium falciparum K1 infected in human erythrocytes assessed as reduction in [3H]-hypoxanthine incorporation preincubated for 24 hrs followed by [3H]-hypoxanthine addition measured after 24 hrs by scintillation counting method; format: functional, cell-based
# Plasmodium falciparum [10] = test: Antimalarial activity against Plasmodium falciparum T9/94 infected in human erythrocytes assessed as reduction in [3H]-hypoxanthine incorporation preincubated for 24 hrs followed by [3H]-hypoxanthine addition measured after 24 hrs by scintillation counting method; format: functional, cell-based
# Plasmodium falciparum [11] = test: Antimalarial activity against Plasmodium falciparum HB3 infected in human erythrocytes assessed as reduction in [3H]-hypoxanthine incorporation preincubated for 24 hrs followed by [3H]-hypoxanthine addition measured after 24 hrs by scintillation counting method; format: functional, cell-based
# Plasmodium falciparum [12] = test: Antimalarial activity against Plasmodium falciparum TM90C2A infected in human erythrocytes assessed as reduction in [3H]-hypoxanthine incorporation preincubated for 24 hrs followed by [3H]-hypoxanthine addition measured after 24 hrs by scintillation counting method; format: functional, cell-based
# Plasmodium falciparum [13] = test: Antimalarial activity against Plasmodium falciparum TM90C2B infected in human erythrocytes assessed as reduction in [3H]-hypoxanthine incorporation preincubated for 24 hrs followed by [3H]-hypoxanthine addition measured after 24 hrs by scintillation counting method; format: functional, cell-based
# Plasmodium falciparum [14] = test: Antimalarial activity against Plasmodium falciparum Dd2 infected in human erythrocytes assessed as reduction in [3H]-hypoxanthine incorporation preincubated for 24 hrs followed by [3H]-hypoxanthine addition measured after 24 hrs by scintillation counting method; format: functional, cell-based
# Plasmodium falciparum [15] = test: Antimalarial activity against Plasmodium falciparum V1/S infected in human erythrocytes assessed as reduction in [3H]-hypoxanthine incorporation preincubated for 24 hrs followed by [3H]-hypoxanthine addition measured after 24 hrs by scintillation counting method; format: functional, cell-based
# Salmonella typhimurium [16] = test: Genotoxicity in Salmonella typhimurium TA98 assessed as number of rrevertants per plate at 2 ug/plate in presence of rat liver S9 fraction by Ames test (reference value: 19 +/- 8); format: toxicity; conditions: salmonella enterica subsp. enterica serovar typhimurium
# Salmonella typhimurium [17] = test: Genotoxicity in Salmonella typhimurium TA100 assessed as number of revertants per plate at 2 ug/plate in presence of rat liver S9 fraction by Ames test (reference value: 141 +/- 1); format: toxicity; conditions: salmonella enterica subsp. enterica serovar typhimurium
# How it was run: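 TA100 positive control under S9 activation: 2-aminoanthracene at 2.0 μg/plate, plate incorporation, average revertants per plate.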
# Salmonella typhimurium [18] = test: Genotoxicity in Salmonella typhimurium TA1535 assessed as number of revertants per plate at 2 ug/plate in presence of rat liver S9 fraction by Ames test (reference value: 10); format: toxicity; conditions: salmonella enterica subsp. enterica serovar typhimurium
# Salmonella typhimurium [19] = test: Genotoxicity in Salmonella typhimurium TA1537 assessed as number of revertants per plate at 2 ug/plate in presence of rat liver S9 fraction by Ames test (reference value: 11 +/- 4); format: toxicity; conditions: salmonella enterica subsp. enterica serovar typhimurium
# Escherichia coli [20] = test: Genotoxicity in Escherichia coli WP2uvrA assessed as number of revertants per plate at 15 ug/plate in presence of rat liver S9 fraction by Ames test (reference value: 42 +/- 6); format: toxicity
# Salmonella typhimurium [21] = test: Genotoxicity in Salmonella typhimurium TA1537 assessed as number of revertants per plate at 75 ug/plate in absence of rat liver S9 fraction by Ames test (reference value: 19 +/- 9); format: toxicity; conditions: salmonella enterica subsp. enterica serovar typhimurium
# Escherichia coli [22] = test: Genotoxicity in Escherichia coli WP2uvrA assessed as number of revertants per plate at 1000 ug/plate in absence of rat liver S9 fraction by Ames test (reference value: 45 +/- 9); format: toxicity
structure (smiles),measurement,setting,value
CCN(CC)CCCC(C)Nc1ccnc2cc(Cl)ccc12 (stereo not drawn) [CHLOROQUINE],survival at 30 mg/kg,Plasmodium berghei,100%
same,Activity,Plasmodium falciparum [1],Active
same,Time,Plasmodium falciparum [2],0 h
same,T99.9%,Plasmodium falciparum [3],34 h
C[C@@H]1CC[C@H]2[C@@H](C)C(=O)O[C@@H]3O[C@@]4(C)CC[C@@H]1[C@]32OO4 [ARTEMISININ],pIC50,Plasmodium falciparum [4],8.22
same,Activity,Plasmodium falciparum [5],Active
same,Time,Plasmodium falciparum [2],0 h
same,log(ratio),Plasmodium falciparum [6],>4.8
same,T99.9%,Plasmodium falciparum [3],<24 h
O=[N+]([O-])c1ccc2c(c1)Cc1ccccc1-2 [2-NITROFLUORENE],Activity,Salmonella typhimurium [7],162
CCc1nc(N)nc(N)c1-c1ccc(Cl)cc1 [PYRIMETHAMINE],pIC50,Plasmodium falciparum [8],7.35
same,pIC50,Plasmodium falciparum [9],< 4.70
same,pIC50,Plasmodium falciparum [10],7.42
same,pIC50,Plasmodium falciparum [11],5.47
same,pIC50,Plasmodium falciparum [12],< 4.70
same,pIC50,Plasmodium falciparum [13],< 4.70
same,pIC50,Plasmodium falciparum [14],< 4.70
same,pIC50,Plasmodium falciparum [15],< 4.70
same,Time,Plasmodium falciparum [2],24 h
same,log(ratio),Plasmodium falciparum [6],2.9
same,T99.9%,Plasmodium falciparum [3],61 h
Nc1ccc2cc3ccccc3cc2c1 [2-AMINOANTHRACENE],Activity,Salmonella typhimurium [16],524
same,Activity,Salmonella typhimurium [17],550
same,Activity,Salmonella typhimurium [18],163
same,Activity,Salmonella typhimurium [19],82
same,Activity,Escherichia coli [20],311
Nc1c2ccccc2nc2ccccc12 [AMINACRINE],Activity,Salmonella typhimurium [21],430
COS(C)(=O)=O [METHANESULFONIC ACID METHYL ESTER],Activity,Escherichia coli [22],357
